From PubChem
The entries come from a sample that favours hits as a whole.
HUVEC inhibit – human endothelial cell proliferation inhibition; HUVEC proliferation, CellTiter-Glo luminescence, 72 h; hits give low values; 86,000 compounds, 1.1% hits; viability, % at 10 µM (by protocol);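 active means viability at or below 30%; inactive means viability above 30%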;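 further: 100% = median luminescence of DMSO-only cell control wells on each plate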
H69AR inhibit – growth inhibitors of human H69AR lung tumor cells. H69AR lung tumor viability, ATP luminescence, 72 h; hits give low values. viability, % at 10 µM. 85,000 compounds, 6% hits. AID 598;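 active means viability at or below 40%; inactive means viability above 40%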;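 further: multidrug resistant small cell line overexpressing MRP-1 efflux transporter; 100% = mean luminescence of untreated control wells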
bCat KO growth – beta-catenin-lacking colon tumor cell growth suppression. HCT116 beta-catenin knockout viability, CellTiter-Glo, 60 h; hits give low values. AID 818. viability, % at 10 µM. 140,000 compounds, 1.5% hits;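 active means viability at or under a set limit, the compound median less 4 SD, cut at about 6% in these data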;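 further: 0% = Hyamine 1622 control at 20 µM and 100% = untreated cell control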
Fibroblast inh – blocks proliferation of human lung fibroblasts; LL 47 human lung fibroblast viability, ATP luminescence; hits give low values; viability, % at 10 µM; 85,000 compounds, 1.1% hits; AID 719;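 active means viability at or below 50% in the single dose screen; inactive means viability above 50%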;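 further: compound exposure lasted 72 h before the ATP readout; 100% = median luminescence of untreated cell-only wells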
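Test system: LL 47 human lung fibroblasts; Quantity: 1,150 cells/well; Buffer or medium: IMEM plus 15% FBS; Dosing: tenfold compound dosing solution, DMSO at 0.1%; Timing: overnight cell rest, 72 h compound treatment at 37 °C; Detection: ATP-based CellTiter-Glo luminescent readout; Read-out basis: viability percentage against median untreated-cell control; Controls: cell-only wells, no compound.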
HCT116 PTEN-null – PTEN-deleted cell growth suppression | HCT116 PTEN-null viability, CellTiter-Glo, 60 h; hits give low values | viability, % at 10 µM | 140,000 compounds, 1.2% hits;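 active means viability at or below a set limit, 4 SD under the median of all tested compounds, cut at about 3.7% in these data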;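 further: PTEN knockout HCT116 line with beta catenin targeted HCT116 as companion control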
Active calls of the source: *; nt = no result given.

SMILES	HUVEC inhibit	H69AR inhibit	bCat KO growth	Fibroblast inh	HCT116 PTEN-null
Cc1ccc(S(=O)(=O)c2c(C)nn(C(C)(C)C)c2OC(=O)c2ccco2)cc1	14*	54	93	109	121
COc1ccc(-c2nc3scc(-c4ccccc4)n3n2)cc1	67	31*	79	74	81
CCn1ncc([N+](=O)[O-])c1C(=O)Nc1ccc(C(=O)N2CCCCC2)cc1	nt	nt	94	nt	88
COc1ccc(/C=C2\SC(=N)N(c3nccs3)C2=O)cc1OC	nt	nt	15	nt	11
Cc1ccc(-c2nnn(CC(=O)N(Cc3cccs3)C(C(=O)NC3CCCC3)c3ccncc3)n2)cc1 (stereo unspecified)	76	29*	74	64	68
CC(C)(C)OC(=O)[C@H]1[C@H](c2ccc([N+](=O)[O-])cc2)C2(C(=O)c3ccccc3C2=O)C2c3ccccc3C=NN21 (stereo partly specified)	nt	nt	48	nt	48
CC(=O)NC(Cc1ccc(C)cc1)C(=O)NC1CCN(c2ncccc2[N+](=O)[O-])CC1 (stereo unspecified)	nt	nt	94	nt	88
CNC(=O)c1ccc(-c2sc3nc(N4CCOCC4)c4c(c3c2N)CCCC4)o1	30	21*	14	96	7
O=[N+]([O-])c1ccc(NNC(=S)Nc2ccc(F)cc2)cc1	59	14*	67	87	78
COc1ccccc1C1c2c(oc3ccc(Cl)cc3c2=O)C(=O)N1c1cc(C)on1 (stereo unspecified)	42	40*	nt	36*	nt
Cc1cccc2cc3c(N)c(C(=O)N4CCOCC4)sc3nc12	62	18*	13	64	16
CCOc1ccc(N2CC(C(=O)Nc3ccccc3N3CCOCC3)CC2=O)cc1 (stereo unspecified)	85	101	94	96	87
CC(=O)OCC1OC(Nc2cccc(C)c2)C(OC(C)=O)C(OC(C)=O)C1OC(C)=O (stereo unspecified)	nt	nt	91	nt	96
Cc1ccccc1N=Cc1cccc(O)c1O	nt	nt	58	nt	63
O=C(COC(=O)/C=C/c1ccc(F)cc1)Nc1ccccc1-c1ccccc1	nt	nt	84	nt	88
COCCCNC(=O)c1ccc(Cn2c(=O)c3ccccc3n(Cc3ccccc3C#N)c2=O)cc1	56	18*	55	72	52
C=CCOc1ccc2nc(NC(=O)OC)[nH]c2c1	47	33*	13	49*	16
COc1cccc(-n2c(SCC(=O)Nc3cc(C)on3)nc3c([nH]c4ccccc43)c2=O)c1	79	92	75	78	79
COCCNC(=O)c1c(N)n(-c2ccccc2)c2nc3ccccc3nc12	77	61	91	89	92
CCOC(=O)N1CCC(n2c(=S)[nH]c3cc(OCC)c(OCC)cc3c2=O)CC1	28*	22*	86	12*	84
N=c1c2c(-c3ccccc3)c(-c3ccccc3)n(Cc3ccco3)c2ncn1CCO	42	17*	1.4*	50	1.7*
O=C(/C=C/c1ccc(Cl)c(Cl)c1)n1cccn1	79	10*	80	86	95
Cc1sc2nc(SCC(=O)c3cccs3)n(Cc3ccco3)c(=O)c2c1C	24*	59	81	84	73
C/C(=C\C(=O)c1ccncc1)Nc1ccccc1O	108	23*	56	94	40
CCCCOc1ccc(C2C(C(=O)c3ccc(C)o3)=C(O)C(=O)N2CC2CCCO2)cc1 (stereo unspecified)	nt	nt	91	nt	94
SMILES	HUVEC inhibit	H69AR inhibit	bCat KO growth	Fibroblast inh	HCT116 PTEN-null
O=C(N/N=C/c1ccc(Br)s1)c1ccccc1[N+](=O)[O-]	nt	nt	75	nt	87
N#Cc1ccc(-c2ccco2)nc1SCc1ccccc1	89	25*	79	81	66
O=C(O)CSc1nc(-c2ccccc2)nc2c1oc1ccccc12	91	65	95	96	106
COC(=O)C1=C(C)N(CCc2cc(OC)c(OC)c(OC)c2)C(=O)N[C@H]1c1ccc(Br)cc1	nt	nt	91	nt	76
CCN(CC)S(=O)(=O)c1ccc2oc(C(=O)NCC3COc4ccccc4O3)c(C)c2c1 (stereo unspecified)	84	32*	49	93	50
CCN(Cc1ccccc1)S(=O)(=O)c1ccc2oc(C(=O)O)c(C)c2c1	89	92	97	101	108
O=Cc1cnc(N2CCOCC2)nc1	nt	nt	94	nt	95
O=C(Nc1ccc(N2CCOCC2)c(Cl)c1)c1ccc(Br)o1	81	20*	109	107	100
O=[N+]([O-])c1ccc(-c2cnc(SCc3ccccc3Cl)[nH]2)cc1	nt	nt	62	nt	53
COCCCNC(=O)CCn1c(=O)c2ccccc2n(CC(=O)Nc2ccc(C)cc2C)c1=O	99	94	85	103	97
Cc1cc2c3c(c1)C1(C(=O)N3C(C)(C)CC2C)C(C#N)=C(N)Oc2n[nH]c(C)c21 (stereo unspecified)	74	20*	27	93	27
CCS(=O)(=O)CCSc1nc2ccccc2s1	87	93	99	98	103
Cc1cc(C(=O)Nc2cc(C)n(Cc3ccc(Cl)cc3)n2)no1	103	94	73	94	75
O=C1C(c2ccnc3ccccc23)=C(O)c2ccccc21	62	34*	10	73	7
Cc1nn(-c2cc(N3CCOCC3)ccc2[N+](=O)[O-])c(=O)c2ccccc12	91	101	98	96	98
CNC(=S)NNC(=O)Cc1ccc(OC)c(OC)c1	nt	nt	91	nt	94
O=C(c1cc(N2C(=O)C3C4CCC(C4)C3C2=O)ccc1Cl)N1CCN(c2ccccc2F)CC1 (stereo unspecified)	nt	nt	85	nt	86
CCOc1ccc(-c2csc(/C(C#N)=C\c3ccc(O)c([N+](=O)[O-])c3)n2)cc1	nt	nt	5.5*	nt	5
COc1ccc(C(=O)Oc2c(CN3CCOCC3)cc(Cl)c3cccnc23)cc1	82	2.4*	4.9*	47*	3.1*
O=C(CSc1c2c(nc3cc(Cl)ccc13)CCCC2)NCc1ccco1	76	2.2*	68	76	62
O=C(/C=C/NNC(=O)c1ccccc1)c1ccccc1	101	87	87	20*	91
Cc1c(C(=O)Nc2ccccc2C(=O)N2CCOCC2)cccc1[N+](=O)[O-]	nt	nt	101	nt	99
CCn1c(C)nc2cc(C(=O)n3cc(C(=O)c4ccccc4O)cn3)ccc21	nt	nt	105	nt	98
Cc1onc(-c2c(F)cccc2Cl)c1C(=O)Nc1nc2ccccc2[nH]1	84	33*	19	72	14
Oc1ccc(/C=N/Nc2nccnc2Cl)c(O)c1	nt	nt	4.5*	nt	6
O=C(NCC1OCCc2ccccc21)c1ccc(NC(=O)c2ccc(Cl)cc2Cl)cc1 (stereo unspecified)	nt	nt	4.9*	nt	1.9*
Cc1ccc(S(=O)(=O)N2CCCCC2)cc1NS(=O)(=O)c1cccc(C(=O)O)c1	nt	nt	94	nt	97
